The test system of data set [1] is Rattus norvegicus. As to the kind of experiment: Toxicity assessed as ulcerogenic effect in Albino rat at 30 mg/kg, po twice a day after 3 days. On the set-up: dose 30 mg/kg, route oral. The class given is organism-based. The conditions noted are these: in vivo, 72 h. In a few lines: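 Male albino rats, 150–200 g, fasted 12 h (water ad libitum), six per group. Oral dosing in two equal doses of 30 mg/kg at 0 and 12 h for three successive days; controls received 1% gum acacia orally. Killed with diethyl ether 6 h after final dose; stomach opened along greater curvature, saline-washed, examined under 3× lens for hyperemia, haemorrhage or ulcer. % ulceration = ulcer-bearing animals/group total ×100.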

Data set [2] relates to Rattus norvegicus. As to the kind of experiment: Antiinflammatory activity against carrageenan-induced paw edema in Albino rat at 30 mg/kg body weight, sc. The class given is functional. The conditions noted are these: route subcutaneous. In outline:
(§1)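 Rats from National Research Centre, acclimatised one week, 12 h light/dark, food and water ad libitum; groups of six. Right hind paw sub-plantar injection of 0.05 mL 1% carrageenan in saline. Drugs dissolved in DMSO, given subcutaneously; vehicle controls got DMSO. Paw volume measured before and 0.5, 1.5, 2, 3, 6, 8 h post-carrageenan; edema AUC by trapezoidal method, mean ± S.E.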
Background: Carrageenan injected into the paw causes an acute inflammation.

The subject of data set [3] is Rattus norvegicus. Kind of data set: Antiinflammatory activity against carrageenan-induced paw edema in Albino rat at 200 mg/kg body weight, sc. The class given is functional. Particulars: route subcutaneous. In a few lines:
as §1

SMILES strings stand for the structures.

These results are taken from ChEMBL document CHEMBL1142876, “Non-carboxylic analogues of arylpropionic acids: synthesis, anti-inflammatory activity and ulcerogenic potential” (Eur J Med Chem, 2007).

Take `CC(C)Cc1ccc(C(C)c2nnc(Nc3ccc(Br)cc3)[nH]2)cc1` (centres undefined): the Activity with Rattus norvegicus [1] was 33.3%; in the data set with Rattus norvegicus [2] it was 69.52%.

Consider `CC(c1ccc(-c2ccccc2)c(F)c1)c1nnc(Nc2cccc(Cl)c2)[nH]1` (centres undefined), for which the results for the Activity in the data set on Rattus norvegicus [1] and in the data set on Rattus norvegicus [2] were 0% and 69.65%, respectively.

For the molecule `COc1ccc2cc(C(C)c3nnc(Nc4cccc(Cl)c4)[nH]3)ccc2c1` (centres undefined), the results for the Activity in the data set with Rattus norvegicus [1] and in the data set with Rattus norvegicus [2] were 0% and 66.8%, respectively.

In the data set on Rattus norvegicus [2], `COc1ccc2cc(C(C)c3nnc(Nc4ccc(Br)cc4)[nH]3)ccc2c1` (centres undefined) showed an Activity of 69.67%.

In the data set with Rattus norvegicus [2], `CC(C)Cc1ccc(C(C)c2nnc(Nc3cccc(Cl)c3)[nH]2)cc1` (centres undefined) registered an Activity of 70.86%.

In the case of `CC(c1ccc(-c2ccccc2)c(F)c1)c1nnc(Nc2ccc(Br)cc2)[nH]1` (centres undefined), the Activity with Rattus norvegicus [1] is reported as 0%; with Rattus norvegicus [2], 68.36%.

In the case of `CC(C)Cc1ccc(C(C)c2nnc3sc(S)nn23)cc1` (centres undefined), the Activity in the data set on Rattus norvegicus [2] is given as 72.1%.

With `C[C@]12CCC(=O)C=C1CC[C@@H]1[C@@H]2[C@@H](O)C[C@@]2(C)[C@H]1CC[C@]2(O)C(=O)CO` [HYDROCORTISONE], in the data set on Rattus norvegicus [3], the Activity worked out at 73.39%.

In turn, `CC(C)Cc1ccc(C(C)C(=O)O)cc1` (centres undefined) [IBUPROFEN] came in with an Activity in the data set with Rattus norvegicus [2] of 86.07%.

As to `COc1ccc2c(c1)c(CC(=O)O)c(C)n2C(=O)c1ccc(Cl)cc1` [INDOMETHACIN], in the data set on Rattus norvegicus [1], the Activity was found to be 100%.
